The source made the active and inactive calls. The calls are words filed in the database; no cut-off is given here.
Legend:
Jurkat [1] = experiment: Cell cycle arrest in Jurkat cells assessed as accumulation at S phase at 25 uM after 15 hrs relative to control; format: functional, Homo sapiens
Summary of the method: (§1)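 Jurkat cells treated 15 h (test agents 5 μM, colchicine 25 μM, DMSO vehicle control); DNA stained with Vybrant Orange and analysed by flow cytometry; percent of cells in G0/G1, S and G2/M given as mean ± SD.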

Jurkat [2] = experiment: Cell cycle arrest in Jurkat cells assessed as accumulation at G2/M phase at 25 uM after 15 hrs relative to control; format: functional, Homo sapiens; summary of the method: as §1
Jurkat [3] = experiment: Cell cycle arrest in Jurkat cells assessed as accumulation at G0/G1 phase at 25 uM after 15 hrs relative to control; format: functional, Homo sapiens; summary of the method: as §1
Jurkat [4] = experiment: Induction of apoptosis in Jurkat cells at 5 uM after 36 hrs by flow cytometry; format: functional, Homo sapiens
Summary of the method: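 Jurkat cells incubated 36 h with agents at 5 μM (DMSO control); apoptosis scored by flow cytometry after annexin-V/propidium iodide staining; two experiments.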

HeLa = experiment: Antiproliferative activity against human HeLa cells after 48 hrs by MTT assay relative to control; format: functional, cell-based
Summary of the method: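 HeLa cells exposed to compounds for 48 h; viability read as mitochondrial dehydrogenase activity by MTT reduction; IC50 values derived.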

Jurkat [5] = experiment: Cell cycle arrest in Jurkat cells assessed as accumulation at S phase at 5 uM after 15 hrs relative to control; format: functional, Homo sapiens; summary of the method: as §1
Jurkat [6] = experiment: Cell cycle arrest in Jurkat cells assessed as accumulation at G0/G1 phase at 5 uM after 15 hrs relative to control; format: functional, Homo sapiens; summary of the method: as §1
Jurkat [7] = experiment: Cell cycle arrest in Jurkat cells assessed as accumulation at G2/M phase at 5 uM after 15 hrs relative to control; format: functional, Homo sapiens; summary of the method: as §1

Work on `COc1cc2c(c(OC)c1OC)-c1ccc(OC)c(=O)cc1[C@@H](NC(C)=O)CC2` [COLCHICINE] yielded an Activity (Jurkat [1]) of 23.1%, an Activity (Jurkat [2]) of 57.9% and an Activity (Jurkat [3]) of 19%.
For `COc1cc(C2C(C#N)=C(N)Oc3cc(C)n(C)c(=O)c32)cc(Br)c1O` (stereo not drawn), the Activity (Jurkat [4]) was 50% and the IC50 (HeLa) was 2.67 µM.
With `Cc1cc2c(c(=O)n1C)C(c1ccc(F)c(Br)c1)C(C#N)=C(N)O2` (stereo not drawn) the Activity (Jurkat [4]) was 50% and the IC50 (HeLa) was 6.33 µM.
Compound `COc1cc(C2C(C#N)=C(N)Oc3cc(C)n(C)c(=O)c32)cc(OC)c1OC` (stereo not drawn) has an IC50 (HeLa) of 43.3 µM.
`Cc1cc2c(c(=O)n1C)C(c1ccc(N(C)C)c(Br)c1)C(C#N)=C(N)O2` (stereo not drawn) showed an Activity (Jurkat [4]) of 50%, an IC50 (HeLa) of 0.33 µM and an Activity (Jurkat [5]) of 18.1%. The Activity (Jurkat [6]) was 14.4% and the Activity (Jurkat [7]) was 67.5%.
With `COc1cc(C2C(C#N)=C(N)Oc3cc(C)n(C)c(=O)c32)cc(Br)c1OC` (stereo not drawn) the Activity (Jurkat [4]) was 50%, the IC50 (HeLa) was 0.58 µM and the Activity (Jurkat [5]) was 19%. It also gave an Activity (Jurkat [6]) of 12% and an Activity (Jurkat [7]) of 68.5%.
With `Cc1cc2c(c(=O)n1C)C(c1cccc([N+](=O)[O-])c1)C(C#N)=C(N)O2` (stereo not drawn) the Activity (Jurkat [4]; Homo sapiens) was “inactive” and the IC50 (HeLa) was 35 µM.
In the case of `Cc1cc2c(c(=O)n1C)C(c1ccc(C(C)C)cc1)C(C#N)=C(N)O2` (stereo not drawn), the Activity (Jurkat [4]; Homo sapiens) is reported as “inactive” and the IC50 (HeLa) is reported as greater than 100 µM.
For `CCOc1c(Br)cc(C2C(C#N)=C(N)Oc3cc(C)n(C)c(=O)c32)cc1OC` (stereo not drawn), the Activity (Jurkat [4]) was 50% and the IC50 (HeLa) was 1.08 µM.
In the case of `Cc1cc2c(c(=O)o1)C(c1cccc(Br)c1)C(C#N)=C(N)O2` (stereo not drawn), the IC50 (HeLa) is reported as greater than 100 µM.
With `Cc1cc2c(c(=O)n1C)C(c1ccc(Cl)c(Cl)c1)C(C#N)=C(N)O2` (stereo not drawn) the Activity (Jurkat [4]; Homo sapiens) was “inactive” and the IC50 (HeLa) was 18.3 µM.
With `COc1ccc(CCn2c(C)cc3c(c2=O)C(c2cc(OC)c(OC)c(OC)c2)C(C#N)=C(N)O3)cc1OC` (stereo not drawn) the Activity (Jurkat [4]; Homo sapiens) was “inactive” and the IC50 (HeLa) was 22.7 µM.
`COc1cc(C2C(C#N)=C(N)Oc3cc(C)n(C)c(=O)c32)cc(Br)c1OC(C)=O` (stereo not drawn) was tested, and the Activity (Jurkat [4]) was 50% and the IC50 (HeLa) was 3.5 µM.
`Cc1cc2c(c(=O)n1C)C(c1cccc(Br)c1)C(C#N)=C(N)O2` (stereo not drawn) was tested, and the Activity (Jurkat [4]) was 50% and the IC50 (HeLa) was 6.5 µM.

Source: ChEMBL document CHEMBL1149527, “Antiproliferative and apoptosis inducing properties of pyrano[3,2-c]pyridones accessible by a one-step multicomponent synthesis” (Bioorg Med Chem Lett, 2007)
